Experimental findings from ChEMBL document CHEMBL4190362, “Synthesis, biological evaluation and quantitative structure-active relationships of 1,3-thiazolidin-4-one derivatives. A promising chemical scaffold endowed with high antifungal potency and low cytotoxicity” (Eur J Med Chem, 2017) are described below.

Molecules are shown by their SMILES.

Holding throughout (format): functional
One assay deals with Escherichia coli. Put plainly: Antibacterial activity against Escherichia coli assessed as inhibition of microbial growth incubated for 18 to 22 hrs by broth microdilution method. Put shortly:
(§1)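 Broth microdilution in Mueller-Hinton II broth following NCCLS recommendations; compounds dissolved in DMSO.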
(In general: In broth dilution the organism is exposed to a series of concentrations in liquid medium.)

The subject of a further assay is Proteus mirabilis. Nature of the assay: Antibacterial activity against Proteus mirabilis assessed as inhibition of microbial growth incubated for 18 to 22 hrs by broth microdilution method. Put shortly:
as §1

A further assay deals with Staphylococcus aureus. Nature of the assay: Antibacterial activity against Staphylococcus aureus assessed as inhibition of microbial growth incubated for 18 to 22 hrs by broth microdilution method. The method in brief:
as §1

The subject of the next assay is Enterococcus faecalis. Put plainly: Antibacterial activity against Streptococcus faecalis assessed as inhibition of microbial growth incubated for 18 to 22 hrs by broth microdilution method. Put shortly: as §1
For a further assay, the system named is Klebsiella oxytoca. Nature of the assay: Antibacterial activity against Klebsiella oxytoca assessed as inhibition of microbial growth incubated for 18 to 22 hrs by broth microdilution method. The method in brief: as §1
The subject of another assay is Staphylococcus warneri. Nature of the assay: Antibacterial activity against Staphylococcus warneri assessed as inhibition of microbial growth incubated for 18 to 22 hrs by broth microdilution method. The method in brief: as §1
Another assay has as its system Candida tropicalis. Put plainly: Antifungal activity against Candida tropicalis clinical isolates assessed as inhibition of microbial growth incubated for 24 hrs by broth microdilution method. Put shortly:
(§2)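 Twenty-two clinical Candida isolates (8 C. albicans, 4 C. glabrata, 3 C. tropicalis, 3 C. krusei, 2 C. parapsilosis, 2 C. sake) were identified by colony morphology and biochemistry and subcultured at 35 °C for purity. Compounds were dissolved in DMSO and tested by broth microdilution in Sabouraud dextrose broth per NCCLS/CLSI/EUCAST guidance. Values are geometric mean MIC per species (µg/mL).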

In the next assay the test system is Enterobacter. Put plainly: Antibacterial activity against Enterobacter spp. assessed as inhibition of microbial growth incubated for 18 to 22 hrs by broth microdilution method. The method in brief: as §1
The test system of another assay is Candida albicans. Nature of the assay: Antifungal activity against Candida albicans clinical isolates assessed as inhibition of microbial growth incubated for 24 hrs by broth microdilution method. Put shortly:
as §2

Another assay relates to Candida parapsilosis. Nature of the assay: Antifungal activity against Candida parapsilosis clinical isolates assessed as inhibition of microbial growth incubated for 24 hrs by broth microdilution method. To be noted: Lodderomyces parapsilosis. Put shortly: as §2
Another assay relates to Nakaseomyces glabratus. Nature of the assay: Antifungal activity against Candida glabrata clinical isolates assessed as inhibition of microbial growth incubated for 24 hrs by broth microdilution method. Put shortly: as §2
A further assay concerns [Candida] sake. Put plainly: Antifungal activity against Candida sake clinical isolates assessed as inhibition of microbial growth incubated for 24 hrs by broth microdilution method. To be noted: Fermentozyma sake. The method in brief:
as §2

A further assay deals with Pichia kudriavzevii. Put plainly: Antifungal activity against Candida krusei clinical isolates assessed as inhibition of microbial growth incubated for 24 hrs by broth microdilution method. Put shortly:
as §2

Consider `C/C(=N/N=C1/SCC(=O)N1Cc1ccccc1)c1c[nH]c2ccccc12`, for which the minimal inhibitory concentration (MIC) in the assay on Escherichia coli, with Proteus mirabilis, in the assay on Staphylococcus aureus, in the assay with Enterococcus faecalis, with Klebsiella oxytoca and in the assay with Staphylococcus warneri was no less than 256 µg/mL in each case. In addition, the MIC (in general, the least concentration at which growth counts as inhibited) is 16 µg/mL in the assay on Candida tropicalis; no less than 256 µg/mL in the assay with Enterobacter; 8 µg/mL with Candida albicans; 32 µg/mL in the assay with Candida parapsilosis; 4 µg/mL in the assay with Nakaseomyces glabratus; 8 µg/mL in assay [Candida] sake. The minimal inhibitory concentration (MIC) with Pichia kudriavzevii is 4 µg/mL.

With `C/C(=N/N=C1\NC(=O)CS1)c1ccc(/C(C)=N\N=C2/NC(=O)CS2)cc1`, the MIC in the assay with Escherichia coli, with Proteus mirabilis, with Staphylococcus aureus, with Enterococcus faecalis, in the assay on Klebsiella oxytoca and in the assay with Staphylococcus warneri was no less than 256 µg/mL in each case. Also, the MIC with Candida tropicalis was 2 µg/mL; in the assay on Enterobacter it was no less than 256 µg/mL; with Candida albicans, 2 µg/mL; in the assay on Candida parapsilosis it was 2 µg/mL; with Nakaseomyces glabratus, 2 µg/mL; in [Candida] sake, 2 µg/mL. Moreover, the MIC in the assay on Pichia kudriavzevii is 2 µg/mL.

For the compound `C/C(=N/N=C1/SCC(=O)N1Cc1ccccc1)c1ccc(/C(C)=N\N=C2\SCC(=O)N2Cc2ccccc2)cc1`, the MIC with Escherichia coli, in the assay with Proteus mirabilis, in the assay on Staphylococcus aureus, in the assay on Enterococcus faecalis, in the assay on Klebsiella oxytoca and with Staphylococcus warneri was no less than 256 µg/mL throughout. For the same compound, the minimum inhibitory concentration (MIC) was 32 µg/mL in the assay with Candida tropicalis; no less than 256 µg/mL in the assay on Enterobacter; 8 µg/mL in the assay with Candida albicans; 32 µg/mL in the assay with Candida parapsilosis; 2 µg/mL in the assay with Nakaseomyces glabratus; 8 µg/mL in assay [Candida] sake. Besides, in the assay with Pichia kudriavzevii, the minimal inhibitory concentration (MIC) is 8 µg/mL.

As for `C/C(CC(C)C)=N/N=C1/SCC(=O)N1Cc1ccccc1`, the MIC in the assay on Escherichia coli, in the assay with Proteus mirabilis, with Staphylococcus aureus, with Enterococcus faecalis, in the assay with Klebsiella oxytoca and in the assay with Staphylococcus warneri was no less than 256 µg/mL each time. The minimal inhibitory concentration (MIC) with Candida tropicalis is 16 µg/mL; in the assay on Enterobacter it was no less than 256 µg/mL; in the assay with Candida albicans, 8 µg/mL; in the assay with Candida parapsilosis, 16 µg/mL; with Nakaseomyces glabratus it was 8 µg/mL; in assay [Candida] sake, 16 µg/mL. Also, the MIC in the assay with Pichia kudriavzevii is 16 µg/mL.

Turning to `C/C(=N/N=C1/SCC(=O)N1Cc1ccccc1)c1ccc2c(c1)OCCO2`, the MIC with Escherichia coli, in the assay with Proteus mirabilis, with Staphylococcus aureus, in the assay on Enterococcus faecalis, with Klebsiella oxytoca and in the assay with Staphylococcus warneri was no less than 256 µg/mL throughout. Also, the minimal inhibitory concentration (MIC) in the assay with Candida tropicalis was 2 µg/mL; with Enterobacter, no less than 256 µg/mL; in the assay with Candida albicans it was 2 µg/mL; in the assay on Candida parapsilosis, 2 µg/mL; in the assay with Nakaseomyces glabratus it was 8 µg/mL; in assay [Candida] sake, 8 µg/mL. In addition, the MIC in the assay on Pichia kudriavzevii amounted to 4 µg/mL.

On to `C/C(=N/N=C1/SCC(=O)N1Cc1ccccc1)c1ccccn1`, for which the MIC with Escherichia coli, in the assay on Proteus mirabilis, with Staphylococcus aureus, in the assay on Enterococcus faecalis, in the assay on Klebsiella oxytoca and in the assay with Staphylococcus warneri was no less than 256 µg/mL throughout. Also, the minimum inhibitory concentration (MIC) with Candida tropicalis was 28 µg/mL; in the assay with Enterobacter, no less than 256 µg/mL; with Candida albicans, 256 µg/mL; with Candida parapsilosis, 256 µg/mL; in the assay on Nakaseomyces glabratus it was 16 µg/mL; in assay [Candida] sake, 256 µg/mL. In addition, the minimum inhibitory concentration (MIC) in the assay with Pichia kudriavzevii amounted to 256 µg/mL.

As to `CCC/C(CC)=N\N=C1\SCC(=O)N1Cc1ccccc1`, the minimal inhibitory concentration (MIC) with Escherichia coli, in the assay on Proteus mirabilis, in the assay with Staphylococcus aureus, in the assay on Enterococcus faecalis, with Klebsiella oxytoca and in the assay with Staphylococcus warneri was no less than 256 µg/mL throughout. Besides, the minimum inhibitory concentration (MIC) in the assay on Candida tropicalis was 4 µg/mL; with Enterobacter, no less than 256 µg/mL; in the assay on Candida albicans, 4 µg/mL; in the assay on Candida parapsilosis it was 8 µg/mL; in the assay with Nakaseomyces glabratus, 4 µg/mL; in [Candida] sake, 8 µg/mL. Also, the MIC in the assay on Pichia kudriavzevii stood at 4 µg/mL.

Take `Clc1ccc(C(Cn2ccnc2)OCc2ccsc2Cl)c(Cl)c1` (stereo unspecified) [TIOCONAZOLE]: the MIC in the assay on Candida tropicalis turned out to be 8 µg/mL; in the assay with Candida albicans, 8 µg/mL; in the assay on Candida parapsilosis, 8 µg/mL; in the assay with Nakaseomyces glabratus, 4 µg/mL; in assay [Candida] sake it was 4 µg/mL; with Pichia kudriavzevii, 8 µg/mL.

Turning to `CC(=O)N1CCN(c2ccc(OCC3COC(Cn4ccnc4)(c4ccc(Cl)cc4Cl)O3)cc2)CC1` (stereo unspecified) [KETOCONAZOLE], the MIC with Candida tropicalis is 2 µg/mL; with Candida albicans, 2 µg/mL; in the assay with Candida parapsilosis it was 2 µg/mL; with Nakaseomyces glabratus, 2 µg/mL; in assay [Candida] sake, 4 µg/mL; in the assay on Pichia kudriavzevii it was 4 µg/mL.

With `O=C1CS/C(=N/N=C\c2ccncc2)N1Cc1ccccc1`, the minimal inhibitory concentration (MIC) in the assay with Escherichia coli, in the assay with Proteus mirabilis, in the assay with Staphylococcus aureus, in the assay with Enterococcus faecalis, in the assay on Klebsiella oxytoca and in the assay with Staphylococcus warneri was no less than 256 µg/mL in each case. Besides, the MIC in the assay with Candida tropicalis was 256 µg/mL; in the assay with Enterobacter, no less than 256 µg/mL; with Candida albicans, 256 µg/mL; in the assay on Candida parapsilosis it was 256 µg/mL; in the assay on Nakaseomyces glabratus it was 256 µg/mL; in [Candida] sake it was 256 µg/mL. Also, in the assay on Pichia kudriavzevii, the MIC turned out to be 256 µg/mL.

Regarding `O=C1CS/C(=N/N=C\c2ccco2)N1Cc1ccccc1`, the MIC with Escherichia coli, in the assay on Proteus mirabilis, with Staphylococcus aureus, in the assay on Enterococcus faecalis, in the assay on Klebsiella oxytoca and in the assay on Staphylococcus warneri was no less than 256 µg/mL each time. Besides, the minimal inhibitory concentration (MIC) is 8 µg/mL in the assay on Candida tropicalis; no less than 256 µg/mL with Enterobacter; 8 µg/mL with Candida albicans; 4 µg/mL with Candida parapsilosis; 4 µg/mL in the assay with Nakaseomyces glabratus; 4 µg/mL in [Candida] sake. For the same compound, the minimal inhibitory concentration (MIC) in the assay on Pichia kudriavzevii was 4 µg/mL.

Take `O=C1CS/C(=N/N=C2CCCCCCC2)N1Cc1ccccc1`: the MIC in the assay with Escherichia coli, with Proteus mirabilis, with Staphylococcus aureus, with Enterococcus faecalis, in the assay on Klebsiella oxytoca and in the assay with Staphylococcus warneri was no less than 256 µg/mL each time. In addition, the minimal inhibitory concentration (MIC) was 8 µg/mL in the assay on Candida tropicalis; no less than 256 µg/mL in the assay with Enterobacter; 8 µg/mL in the assay with Candida albicans; 8 µg/mL with Candida parapsilosis; 8 µg/mL with Nakaseomyces glabratus; 8 µg/mL in assay [Candida] sake. For the same compound, in the assay with Pichia kudriavzevii, the MIC came out at 8 µg/mL.

As for `CC(=O)c1ccc(/C(C)=N\N=C2\SCC(=O)N2Cc2ccccc2)cc1`, the minimum inhibitory concentration (MIC) with Escherichia coli, with Proteus mirabilis, with Staphylococcus aureus, in the assay on Enterococcus faecalis, with Klebsiella oxytoca and in the assay with Staphylococcus warneri was no less than 256 µg/mL in each case. The minimum inhibitory concentration (MIC) is 32 µg/mL in the assay with Candida tropicalis; no less than 256 µg/mL in the assay on Enterobacter; 8 µg/mL with Candida albicans; 32 µg/mL in the assay with Candida parapsilosis; 2 µg/mL with Nakaseomyces glabratus; 8 µg/mL in assay [Candida] sake. Also, the MIC in the assay with Pichia kudriavzevii worked out at 8 µg/mL.

Regarding `CC1CC/C(=N/N=C2/SCC(=O)N2Cc2ccccc2)C1` (stereo unspecified), the MIC in the assay with Escherichia coli, with Proteus mirabilis, in the assay with Staphylococcus aureus, in the assay on Enterococcus faecalis, in the assay on Klebsiella oxytoca and in the assay on Staphylococcus warneri was no less than 256 µg/mL in each case. The MIC with Candida tropicalis is 256 µg/mL; in the assay with Enterobacter, no less than 256 µg/mL; with Candida albicans, 256 µg/mL; in the assay on Candida parapsilosis, 256 µg/mL; in the assay on Nakaseomyces glabratus it was 256 µg/mL; in [Candida] sake, 256 µg/mL. Moreover, in the assay on Pichia kudriavzevii, the MIC was determined as 256 µg/mL.

`OC(Cn1cncn1)(Cn1cncn1)c1ccc(F)cc1F` [FLUCONAZOLE]: the MIC (in the assay with Candida tropicalis; in the assay on Candida albicans; in the assay on Candida parapsilosis; in the assay with Nakaseomyces glabratus; in [Candida] sake; in the assay on Pichia kudriavzevii) was 2 µg/mL in each case.

Consider `C[C@@H]1[C@H](O)[C@@H](C)/C=C/C=C/C=C/C=C/C=C/C=C/C=C/[C@H](O[C@@H]2O[C@H](C)[C@@H](O)[C@H](N)[C@@H]2O)C[C@@H]2O[C@](O)(C[C@@H](O)C[C@@H](O)[C@H](O)CC[C@@H](O)C[C@@H](O)CC(=O)O[C@H]1C)C[C@H](O)[C@H]2C(=O)O` [AMPHOTERICIN B], for which the MIC in the assay with Candida tropicalis is 2 µg/mL; with Candida albicans, 4 µg/mL; with Candida parapsilosis, 2 µg/mL; with Nakaseomyces glabratus, 4 µg/mL; in assay [Candida] sake, 2 µg/mL; with Pichia kudriavzevii, 4 µg/mL.

With `Clc1ccc(COC(Cn2ccnc2)c2ccc(Cl)cc2Cl)c(Cl)c1` (stereo unspecified) [MICONAZOLE], the minimum inhibitory concentration (MIC) in the assay on Candida tropicalis was 2 µg/mL; in the assay on Candida albicans it was 2 µg/mL; in the assay on Candida parapsilosis, 4 µg/mL; in the assay with Nakaseomyces glabratus it was 4 µg/mL; in [Candida] sake, 2 µg/mL; in the assay on Pichia kudriavzevii, 4 µg/mL.
